The test system of one assay is Vero. In words: Cytotoxicity against african green monkey vero cells after 3 days. Type of assay: cell-based. Conditions: Chlorocebus sabaeus, 72 h. In outline:
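Vero cells grown in L15 medium without CO2, 1.25×10^5 per well. Triplicate 2-fold drug dilutions from 200 µg/mL, with resazurin at a final 25 µg/mL, for 3 days at 37 °C. LD is the lowest concentration that inhibits growth, with no resazurin reduction.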

Assay [1] concerns Francisella tularensis. In words: Antibacterial activity against Francisella tularensis LVS after 18 hrs by Microplate Alamar Blue assay. It is filed as functional. On the technique in general: Resazurin is reduced to fluorescent resorufin, in cell work by metabolically active cells.
Assay [2] relates to Francisella tularensis. The experiment in a line: Antibacterial activity against Francisella tularensis LVS at 1 ug/ml by Microplate Alamar Blue assay. As to conditions: read-out: GI. It is filed as functional.
The test system of assay [3] is Francisella tularensis. The experiment in a line: Antibacterial activity against Francisella tularensis LVS at 0.2 ug/ml by Microplate Alamar Blue assay. Conditions: read-out: GI. It is filed as functional.
In assay [4] the test system is Francisella tularensis. In words: Antibacterial activity against Francisella tularensis LVS infected in mouse RAW 264.7 macrophages assessed as log reduction in CFU at 2 to 50 ug/ml after 18 hrs relative to control. Type of assay: functional.
Assay [5] has as its system Francisella tularensis. In words: Antibacterial activity against Francisella tularensis LVS infected in mouse RAW 264.7 macrophages after 18 hrs. It is filed as functional.

The structures appear in SMILES notation. Values after ≈ are worked out from the molar mass of the structure shown.

The IC50 is the midpoint of a concentration-inhibition curve. The MIC90 is an inhibitory concentration at the 90% level, which refers to growth in some studies and to a panel of isolates in others. Take `CCN(CC)c1cc2[nH]c(-c3ccc(F)cc3)nc2cc1NC(=O)C1CCC1`: the IC50 with Vero is above 200 µg/mL. Besides, the MIC90 with Francisella tularensis [1] was 4.84 µg/mL (≈ 12.7 µM). For the same molecule, the inhibition of growth at 1 µg/mL with Francisella tularensis [2] was above 90%.
For `CCOC(=O)Nc1cc(N)c2[nH]c(-c3cc(C)cc(C)c3)nc2c1` the same measures were above 200 µg/mL, 4.33 µg/mL (≈ 13.3 µM) and above 90%.
As to `CCOC(=O)Nc1cc(NC(=O)c2ccccc2)c2[nH]c(-c3ccc(C(=O)OC)cc3)nc2c1`, in the assay on Vero, inhibition was half-maximal at 650 µg/mL (≈ 1420 µM) (IC50). For the same molecule, the inhibition of growth at 1 µg/mL in the assay with Francisella tularensis [2] was above 90%. Also, the inhibition of growth at 0.2 µg/mL in the assay with Francisella tularensis [3] worked out at 40%.
`CCN(CC)c1cc2[nH]c(-c3ccc(C)cc3)nc2cc1NC(=O)C1CCC1` had an IC50 in the assay on Vero above 200 µg/mL. For the same molecule, the MIC90 against Francisella tularensis [1] is 1.16 µg/mL (≈ 3.08 µM). Besides, in the assay with Francisella tularensis [2], the inhibition of growth at 1 µg/mL was above 90%. In the assay on Francisella tularensis [3], the inhibition of growth at 0.2 µg/mL amounted to 40%.
With `CCN(CC)c1cc2[nH]c(-c3ccccc3OC)nc2cc1NC(=O)C1CCC1`, in the assay on Vero, the IC50 is above 200 µg/mL. The same molecule displayed an MIC90 against Francisella tularensis [1] of 7.59 µg/mL (≈ 19.3 µM). Further, the inhibition of growth at 1 µg/mL in the assay on Francisella tularensis [2] was above 90%.
Regarding `COc1ccccc1C(=O)Nc1cc2nc(-c3cccs3)[nH]c2cc1N1CCCCC1`, the 50% inhibitory concentration (IC50) in the assay with Vero is above 200 µg/mL. This molecule also had an MIC90 against Francisella tularensis [1] of 1.6 µg/mL (≈ 3.7 µM). Moreover, the inhibition of growth at 1 µg/mL in the assay with Francisella tularensis [2] is above 90%.
In turn, `CCOC(=O)Nc1cc(N)c2[nH]c(-c3ccc(Br)cc3)nc2c1` came in with an IC50 in the assay on Vero above 200 µg/mL. This molecule also yielded an MIC90 in the assay with Francisella tularensis [1] of 2.99 µg/mL (≈ 7.97 µM). Moreover, in the assay on Francisella tularensis [2], the inhibition of growth at 1 µg/mL was above 90%.
For `CCOC(=O)Nc1cc(NC(=O)C2CCCC2)c2[nH]c(-c3ccc(Br)cc3)nc2c1` the same measures were above 200 µg/mL, 0.75 µg/mL (≈ 1.59 µM) and above 90%.
For `O=C(Nc1cc2nc(C3CCCCC3)[nH]c2cc1N1CCCC1)C1CC1` the same measures were above 200 µg/mL, 2.1 µg/mL (≈ 5.96 µM) and above 90%.
For `CC(C)(C)OC(=O)Nc1cc(NC(=O)OCc2ccccc2)c2[nH]c(-c3ccccc3)nc2c1` the same measures were above 200 µg/mL, 0.35 µg/mL (≈ 0.763 µM) and above 90%.
On to `O=C(Nc1cc2nc(-c3ccco3)[nH]c2cc1N1CCCCC1)c1cccc2ccccc12`, for which, in the assay with Francisella tularensis [4], the FC was found to be 2. In addition, the Activity result with Francisella tularensis [5] is “Dose-dependent effect”. This molecule also had an IC50 in the assay with Vero above 200 µg/mL. In addition, in the assay with Francisella tularensis [1], the MIC90 stood at 2.4 µg/mL (≈ 5.5 µM). Besides, the inhibition of growth at 1 µg/mL in the assay on Francisella tularensis [2] was above 90%.
For `O=C(Nc1cc2nc(-c3cccs3)[nH]c2cc1N1CCCCC1)OCc1ccccc1` the same measures were 2, “Dose-dependent effect”, above 200 µg/mL, 0.98 µg/mL (≈ 2.27 µM) and above 90%.
As to `CCN(CCN(C)C)c1cc2[nH]c(C3CCCCC3)nc2cc1NS(=O)(=O)c1ccccc1`, the IC50 in the assay on Vero is above 200 µg/mL. The same molecule had an MIC90 in the assay with Francisella tularensis [1] of 35.8 µg/mL (≈ 76.2 µM). In the assay on Francisella tularensis [2], the inhibition of growth at 1 µg/mL was above 90%.
On to `COc1ccccc1C(=O)Nc1cc2nc(-c3ccco3)[nH]c2cc1N1CCCCC1`, for which the FC in the assay on Francisella tularensis [4] turned out to be 2. Also, in the assay with Francisella tularensis [5], the Activity entry is “Dose-dependent effect”. Moreover, the half-inhibitory concentration (IC50) with Vero was above 200 µg/mL. In the assay on Francisella tularensis [1], this molecule returned an MIC90 of 2.1 µg/mL (≈ 5.04 µM). Further, the inhibition of growth at 1 µg/mL in the assay on Francisella tularensis [2] was above 90%.
As to `CCOC(=O)Nc1cc(NC(=O)C2CCCCC2)c2[nH]c(-c3ccc(C(=O)OC)cc3)nc2c1`, in the assay on Vero, the IC50 was above 200 µg/mL. For the same molecule, the MIC90 in the assay with Francisella tularensis [1] came to 1.5 µg/mL (≈ 3.23 µM). In addition, the inhibition of growth at 1 µg/mL with Francisella tularensis [2] is above 90%. Moreover, in the assay with Francisella tularensis [3], the inhibition of growth at 0.2 µg/mL worked out at 40%.
On to `CCOC(=O)Nc1cc(NC(=O)c2ccc(OC)cc2)c2[nH]c(-c3ccc(C(=O)OC)cc3)nc2c1`, for which, in the assay with Vero, the half-maximal inhibitory concentration (IC50) is above 200 µg/mL. For the same molecule, the inhibition of growth at 1 µg/mL with Francisella tularensis [2] was above 90%. Besides, the inhibition of growth at 0.2 µg/mL with Francisella tularensis [3] worked out at 40%.
In the assay with Vero, `CCOC(=O)Nc1cc(NC(=O)c2ccccc2)c2[nH]c(-c3ccco3)nc2c1` gave an IC50 above 200 µg/mL. For the same molecule, the MIC90 with Francisella tularensis [1] was determined as 3.8 µg/mL (≈ 9.73 µM). For the same molecule, in the assay on Francisella tularensis [2], the inhibition of growth at 1 µg/mL was above 90%. The inhibition of growth at 0.2 µg/mL in the assay with Francisella tularensis [3] stood at 40%.
Molecule `CCOC(=O)Nc1cc(NC(=O)c2ccc(F)cc2)c2[nH]c(-c3ccco3)nc2c1` gave an IC50 in the assay with Vero above 200 µg/mL. The molecule further came in with an MIC90 against Francisella tularensis [1] of 2.8 µg/mL (≈ 6.86 µM). Besides, the inhibition of growth at 1 µg/mL with Francisella tularensis [2] is above 90%. Besides, the inhibition of growth at 0.2 µg/mL in the assay with Francisella tularensis [3] amounted to 40%.
In the assay on Vero, `CCN(CC)c1cc2[nH]c(-c3ccccc3)nc2cc1NC(=O)c1ccc(C)cc1` gave a concentration for half-maximal inhibition (IC50) above 200 µg/mL. In addition, the MIC90 against Francisella tularensis [1] was determined as 12.9 µg/mL (≈ 32.4 µM). In the assay with Francisella tularensis [2], the inhibition of growth at 1 µg/mL is above 90%. Further, the inhibition of growth at 0.2 µg/mL in the assay on Francisella tularensis [3] came to 40%.
As for `CCOC(=O)Nc1cc(NC(=O)c2ccccc2)c2[nH]c(-c3ccc(Br)cc3)nc2c1`, the IC50 in the assay on Vero is above 200 µg/mL. In the assay with Francisella tularensis [1], this molecule showed an MIC90 of 0.48 µg/mL (≈ 1 µM). Further, in the assay with Francisella tularensis [2], the inhibition of growth at 1 µg/mL was above 90%.
For `CN(C)CCN(C)c1cc2[nH]c(C3CCCCC3)nc2cc1NS(=O)(=O)c1ccccc1` the same measures were above 200 µg/mL, 48.6 µg/mL (≈ 107 µM) and above 90%.
Take `CCOC(=O)Nc1cc(NC(=O)c2ccccc2OC)c2[nH]c(-c3ccc(Br)cc3)nc2c1`: the IC50 in the assay with Vero is above 200 µg/mL. The MIC90 with Francisella tularensis [1] is 1.4 µg/mL (≈ 2.75 µM). Also, the inhibition of growth at 1 µg/mL in the assay with Francisella tularensis [2] is above 90%.
For `CCN(CC)c1cc2[nH]c(-c3ccccc3OC)nc2cc1NC(=O)c1ccccc1OC` the same measures were above 200 µg/mL, 4.85 µg/mL (≈ 10.9 µM) and above 90%.

The values are drawn from ChEMBL document CHEMBL2384967, “Benzimidazole-based antibacterial agents against Francisella tularensis” (Bioorg Med Chem, 2013).
